Test results from ChEMBL document CHEMBL1143519, “2-Piperazinecarboxamides as potent and selective melanocortin subtype-4 receptor agonists” (Bioorg Med Chem Lett, 2005).
Each block holds one compound with its values, some of them ahead of it.

How the values were obtained:
Melanocortin receptor 4 [1] = biological target: T1, Melanocortin receptor 4 (Homo sapiens, UniProt P32245); experiment: Inhibitory concentration to displace [125I]NDP-alpha-MSH from human melanocortin 4 receptor expressed in CHO cells; Control 19 nM; type: cell-based
T1 sequence (P32245 whole entry): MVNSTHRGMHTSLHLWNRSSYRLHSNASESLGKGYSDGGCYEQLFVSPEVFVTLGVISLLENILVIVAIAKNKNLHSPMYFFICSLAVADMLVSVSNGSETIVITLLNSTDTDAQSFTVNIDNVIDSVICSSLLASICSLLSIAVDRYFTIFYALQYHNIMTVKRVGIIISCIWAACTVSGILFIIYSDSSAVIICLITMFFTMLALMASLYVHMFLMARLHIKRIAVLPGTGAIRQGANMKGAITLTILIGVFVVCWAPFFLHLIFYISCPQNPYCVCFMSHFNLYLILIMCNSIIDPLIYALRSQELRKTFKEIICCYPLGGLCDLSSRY

[2] = biological target: Melanocortin receptor (M3 and M4) (Homo sapiens) (UniProt P32245+P41968); experiment: Selectivity for human melanocortin 3 receptor over melanocortin 4 receptor expressed in CHO cells; control 1 nM; type: cell-based
[3] = Selectivity for human melanocortin 3 receptor over melanocortin 5 receptor expressed in CHO cells; control 6 nM; type: cell-based
Melanocortin receptor 5 [4] = biological target: T2, Melanocortin receptor 5 (Homo sapiens, UniProt P33032); experiment: Concentration of compound at 50% maximum cAMP accumulation mediated by human melanocortin 5 receptor; type: functional
T2 sequence (P33032 whole entry): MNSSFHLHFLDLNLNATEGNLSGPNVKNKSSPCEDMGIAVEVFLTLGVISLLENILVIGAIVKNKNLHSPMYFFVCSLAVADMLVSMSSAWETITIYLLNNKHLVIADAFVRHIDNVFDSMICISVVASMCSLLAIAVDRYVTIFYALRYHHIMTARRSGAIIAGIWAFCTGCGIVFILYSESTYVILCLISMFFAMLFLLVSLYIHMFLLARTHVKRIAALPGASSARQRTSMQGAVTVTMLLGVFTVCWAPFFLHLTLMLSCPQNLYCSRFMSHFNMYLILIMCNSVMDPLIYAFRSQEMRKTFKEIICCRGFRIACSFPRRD

Melanocortin receptor 4 [5] = biological target: T1, Melanocortin receptor 4; experiment: Concentration of compound at 50% maximum cAMP accumulation mediated by human melanocortin 4 receptor; type: functional
Melanocortin receptor 5 [6] = biological target: T2, Melanocortin receptor 5; conditions: at 10 µM
Melanocortin receptor 3 [7] = biological target: T3, Melanocortin receptor 3 (Homo sapiens, UniProt P41968); conditions: at 10 µM
T3 sequence (P41968 whole entry): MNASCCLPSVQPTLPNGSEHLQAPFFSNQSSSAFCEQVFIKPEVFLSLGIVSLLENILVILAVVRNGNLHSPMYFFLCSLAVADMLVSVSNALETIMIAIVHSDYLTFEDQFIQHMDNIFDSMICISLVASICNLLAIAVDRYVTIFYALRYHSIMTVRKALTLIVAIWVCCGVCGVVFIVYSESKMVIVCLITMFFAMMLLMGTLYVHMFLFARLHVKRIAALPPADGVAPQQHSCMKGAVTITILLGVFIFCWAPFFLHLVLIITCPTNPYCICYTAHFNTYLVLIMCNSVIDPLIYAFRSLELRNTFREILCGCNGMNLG

Melanocortin receptor 4 [8] = biological target: T1, Melanocortin receptor 4; conditions: at 10 µM
Rattus norvegicus = species: Rattus norvegicus; experiment: Covalent binding to rat microsomal proteins after 30 min of incubation with [3H]-compound in the presence of NADPH (n=3); type: functional
Summary of the method: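 Tritium-labelled compound was incubated for 30 min with rat liver microsomes plus NADPH. Radioactivity bound covalently to microsomal protein was expressed as pmol equivalents per mg protein. Values are mean ± standard deviation of n = 3.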

Melanocortin receptor 3 [9] = biological target: T3, Melanocortin receptor 3; experiment: Concentration of compound at 50% maximum cAMP accumulation mediated by human melanocortin 3 receptor; type: functional

SMILES: CC(C)(C)NC(=O)C1(C2CCCCC2)CCN(C(=O)[C@@H](Cc2ccc(F)cc2)NC(=O)[C@@H]2CN[C@H](C(C)(C)C)CN2)CC1
IC50 (Melanocortin receptor 4 [1]): 29 nM | Selectivity [2]: 48 | Selectivity [3]: 26 | EC50 (Melanocortin receptor 5 [4]): 1000 nM | EC50 (Melanocortin receptor 4 [5]): 91 nM | Accumulation (Melanocortin receptor 5 [6]): 54% | Accumulation (Melanocortin receptor 3 [7]): 5% | Accumulation (Melanocortin receptor 4 [8]): 77%

SMILES: CC(C)[C@@H]1CN[C@H](C(=O)N[C@H](Cc2ccc(F)cc2)C(=O)N2CCC(C(=O)NC(C)(C)C)(C3CCCCC3)CC2)CN1
IC50 (Melanocortin receptor 4 [1]): 20 nM | Selectivity [2]: 61 | Selectivity [3]: 49 | EC50 (Melanocortin receptor 5 [4]): 1400 nM | EC50 (Melanocortin receptor 4 [5]): 42 nM | Accumulation (Melanocortin receptor 5 [6]): 41% | Accumulation (Melanocortin receptor 3 [7]): 6% | Accumulation (Melanocortin receptor 4 [8]): 77%

SMILES: CC(C)N(C(=O)C1(C2CCCCC2)CCN(C(=O)[C@@H](Cc2ccc(F)cc2)NC(=O)[C@@H]2CN(C)CCN2)CC1)C(C)C
Activity (Rattus norvegicus): 2150

SMILES: CC(C)(C)NC(=O)C1(C2CCCCC2)CCN(C(=O)[C@@H](Cc2ccc(F)cc2)NC(=O)[C@@H]2CN[C@H](C3(C)CC3)CN2)CC1
IC50 (Melanocortin receptor 4 [1]): 24 nM | Selectivity [2]: 49 | Selectivity [3]: 23 | EC50 (Melanocortin receptor 5 [4]): 920 nM | EC50 (Melanocortin receptor 4 [5]): 93 nM | Accumulation (Melanocortin receptor 5 [6]): 56% | Accumulation (Melanocortin receptor 3 [7]): 5% | Accumulation (Melanocortin receptor 4 [8]): 69%

SMILES: CC(C)(C)NC(=O)C1(C2CCCCC2)CCN(C(=O)[C@@H](Cc2ccc(F)cc2)NC(=O)[C@@H]2CNC3(CC3)CN2)CC1
IC50 (Melanocortin receptor 4 [1]): 17 nM | Selectivity [2]: 42 | Selectivity [3]: 61 | EC50 (Melanocortin receptor 5 [4]): 1900 nM | EC50 (Melanocortin receptor 4 [5]): 41 nM | Accumulation (Melanocortin receptor 5 [6]): 36% | Accumulation (Melanocortin receptor 3 [7]): 6% | Accumulation (Melanocortin receptor 4 [8]): 53%

SMILES: CC[C@@H]1CN[C@H](C(=O)N[C@H](Cc2ccc(F)cc2)C(=O)N2CCC(C(=O)NC(C)(C)C)(C3CCCCC3)CC2)CN1C
IC50 (Melanocortin receptor 4 [1]): 46 nM | Selectivity [2]: 36 | Selectivity [3]: 49 | EC50 (Melanocortin receptor 5 [4]): 2400 nM | EC50 (Melanocortin receptor 4 [5]): 330 nM | Accumulation (Melanocortin receptor 5 [6]): 36% | Accumulation (Melanocortin receptor 3 [7]): 8% | Accumulation (Melanocortin receptor 4 [8]): 58%

SMILES: CC[C@@H]1CN[C@H](C(=O)N[C@H](Cc2ccc(F)cc2)C(=O)N2CCC(C(=O)NC(C)(C)C)(C3CCCCC3)CC2)CN1
IC50 (Melanocortin receptor 4 [1]): 40 nM | Selectivity [2]: 59 | Selectivity [3]: 75 | EC50 (Melanocortin receptor 4 [5]): 150 nM | Accumulation (Melanocortin receptor 5 [6]): 45% | Accumulation (Melanocortin receptor 3 [7]): 6% | Accumulation (Melanocortin receptor 4 [8]): 69%

SMILES: CC(C)(C)NC(=O)C1(C2CCCCC2)CCN(C(=O)[C@@H](Cc2ccc(F)cc2)NC(=O)[C@@H]2CN[C@H](C3CC3)CN2)CC1.CC(F)(F)C(=O)O
IC50 (Melanocortin receptor 4 [1]): 25 nM | Selectivity [2]: 42 | Selectivity [3]: 65 | EC50 (Melanocortin receptor 5 [4]): 1400 nM | EC50 (Melanocortin receptor 4 [5]): 36 nM | Accumulation (Melanocortin receptor 5 [6]): 33% | Accumulation (Melanocortin receptor 3 [7]): 4% | Accumulation (Melanocortin receptor 4 [8]): 67%

More lines, main results first:

IC50 (Melanocortin receptor 4 [1]): 8 nM | Selectivity [2]: 119 | EC50 (Melanocortin receptor 5 [4]): 760 nM | EC50 (Melanocortin receptor 4 [5]): 5 nM | Activity (Rattus norvegicus): 103 | Accumulation (Melanocortin receptor 5 [6]): 44% | Accumulation (Melanocortin receptor 3 [7]): 9% | Accumulation (Melanocortin receptor 4 [8]): 102%
SMILES: CC(C)(C)NC(=O)C1(C2CCCCC2)CCN(C(=O)[C@@H](Cc2ccc(F)cc2)NC(=O)[C@@H]2CN[C@@H](C3CC3)CN2)CC1
Selectivity [3]: 59

IC50 (Melanocortin receptor 4 [1]): 11 nM | Selectivity [2]: 81 | EC50 (Melanocortin receptor 4 [5]): 18 nM | Activity (Rattus norvegicus): 216 | Accumulation (Melanocortin receptor 5 [6]): 10% | Accumulation (Melanocortin receptor 3 [7]): 4% | Accumulation (Melanocortin receptor 4 [8]): 92%
SMILES: CC(C)C1CNC[C@@H](C(=O)N[C@H](Cc2ccc(F)cc2)C(=O)N2CCC(C(=O)NC(C)(C)C)(C3CCCCC3)CC2)N1 (some centres undefined)
Selectivity [3]: 105

IC50 (Melanocortin receptor 4 [1]): 5 nM | Selectivity [2]: 116 | EC50 (Melanocortin receptor 5 [4]): 360 nM | EC50 (Melanocortin receptor 4 [5]): 7 nM | Accumulation (Melanocortin receptor 5 [6]): 46% | Accumulation (Melanocortin receptor 3 [7]): 11% | Accumulation (Melanocortin receptor 4 [8]): 99%
SMILES: CC(C)(C)NC(=O)C1(C2CCCCC2)CCN(C(=O)[C@@H](Cc2ccc(F)cc2)NC(=O)[C@@H]2CN[C@@H](C(C)(C)C)CN2)CC1
Selectivity [3]: 39

IC50 (Melanocortin receptor 4 [1]): 3 nM | Selectivity [2]: 116 | EC50 (Melanocortin receptor 5 [4]): 450 nM | EC50 (Melanocortin receptor 4 [5]): 2 nM | EC50 (Melanocortin receptor 3 [9]): 150 nM | Accumulation (Melanocortin receptor 5 [6]): 56% | Accumulation (Melanocortin receptor 3 [7]): 29% | Accumulation (Melanocortin receptor 4 [8]): 85%
SMILES: CC[C@H]1CN[C@H](C(=O)N[C@H](Cc2ccc(F)cc2)C(=O)N2CCC(C(=O)NC(C)(C)C)(C3CCCCC3)CC2)CN1C
Selectivity [3]: 192

IC50 (Melanocortin receptor 4 [1]): 5 nM | Selectivity [2]: 99 | EC50 (Melanocortin receptor 5 [4]): 300 nM | EC50 (Melanocortin receptor 4 [5]): 7 nM | Accumulation (Melanocortin receptor 5 [6]): 62% | Accumulation (Melanocortin receptor 3 [7]): 10% | Accumulation (Melanocortin receptor 4 [8]): 95%
SMILES: CC(C)(C)NC(=O)C1(C2CCCCC2)CCN(C(=O)[C@@H](Cc2ccc(F)cc2)NC(=O)[C@@H]2CN[C@@H](C3(C)CC3)CN2)CC1
Selectivity [3]: 40

IC50 (Melanocortin receptor 4 [1]): 6 nM | Selectivity [2]: 86 | EC50 (Melanocortin receptor 5 [4]): 880 nM | EC50 (Melanocortin receptor 4 [5]): 8 nM | Activity (Rattus norvegicus): 50 | Accumulation (Melanocortin receptor 5 [6]): 42% | Accumulation (Melanocortin receptor 3 [7]): 6% | Accumulation (Melanocortin receptor 4 [8]): 79%
SMILES: C[C@H]1CN[C@H](C(=O)N[C@H](Cc2ccc(F)cc2)C(=O)N2CCC(C(=O)NC(C)(C)C)(C3CCCCC3)CC2)CN1
Selectivity [3]: 87

IC50 (Melanocortin receptor 4 [1]): 3 nM | Selectivity [2]: 152 | EC50 (Melanocortin receptor 5 [4]): 710 nM | EC50 (Melanocortin receptor 4 [5]): 5 nM | Accumulation (Melanocortin receptor 5 [6]): 43% | Accumulation (Melanocortin receptor 3 [7]): 9% | Accumulation (Melanocortin receptor 4 [8]): 89%
SMILES: CC[C@H]1CN[C@H](C(=O)N[C@H](Cc2ccc(F)cc2)C(=O)N2CCC(C(=O)NC(C)(C)C)(C3CCCCC3)CC2)CN1
Selectivity [3]: 126

IC50 (Melanocortin receptor 4 [1]): 4 nM | Selectivity [2]: 140 | EC50 (Melanocortin receptor 5 [4]): 340 nM | EC50 (Melanocortin receptor 4 [5]): 3 nM | Activity (Rattus norvegicus): 107 | Accumulation (Melanocortin receptor 5 [6]): 49% | Accumulation (Melanocortin receptor 3 [7]): 8% | Accumulation (Melanocortin receptor 4 [8]): 82%
SMILES: CC(C)[C@H]1CN[C@H](C(=O)N[C@H](Cc2ccc(F)cc2)C(=O)N2CCC(C(=O)NC(C)(C)C)(C3CCCCC3)CC2)CN1
Selectivity [3]: 116
